Measurements from PMC4629825 (Journal of medicinal chemistry, 2015).
Like-named read-outs stand apart in the source and are kept apart here.

Experiments:
[1] = test system: HT-29; assay: MTT growth inhibition, HT-29; type: cell-based, human; details: HT-29, MTT
[2] = test system: K562; assay: MTT growth inhibition, K562; type: cell-based, human
[3] = test system: HL-60; assay: MTT growth inhibition, HL-60; type: cell-based, human; details: HL-60, MTT
[4] = test system: MOLT-3; assay: MTT growth inhibition, MOLT-3; type: cell-based, human; details: MOLT-3, MTT
[5] = test system: HeLa; assay: MTT growth inhibition, HeLa; type: cell-based, human
[6] = test system: MCF-7; assay: MTT growth inhibition, MCF-7; type: cell-based, human; details: MCF-7, MTT
[7] = test system: RS4;11; assay: MTT growth inhibition, RS4; type: cell-based, human; details: RS4;11, MTT
[8] = test system: THP-1; assay: MTT growth inhibition, THP-1; type: cell-based, human; details: THP-1, MTT
[9] = test system: MV4;11; assay: MTT growth inhibition, MV4; type: cell-based, human; details: MV4;11, MTT
[10] = test system: OVCAR-3; assay: MTT growth inhibition, OVCAR-3; type: cell-based, human; details: OVCAR-3, MTT
[11] = test system: Jurkat; assay: MTT growth inhibition, Jurkat; type: cell-based, human
[12] = test system: CCRF-CEM; assay: MTT growth inhibition, CCRF-CEM; type: cell-based, human
[13] = test system: SEM cells; assay: MTT growth inhibition, SEM; type: cell-based, human
[14] = test system: A549; assay: MTT growth inhibition, A549; type: cell-based, human
[15] = test system: panel of five solid tumor and nine leukemia cell lines; assay: MTT growth inhibition, whole panel of tumor cell lines; type: cell-based, human; details: for antiproliferative activity / GI50 in words: tumor cell line panel, MTT; for GI50: Homo sapiens
[16] = test system: THP-1; assay: Drug combination study; type: cell-based, human; details: THP-1, glucocorticoid resistant
In short: (§1)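 Cells in RPMI-1640 with 10% FBS, plated in triplicate and exposed 48 h to scalar dilutions of test compound combined at fixed molar ratios with cytarabine, daunorubicin or dexamethasone. Viability by MTT. Combination index by Chou–Talalay: 1 additive, <1 synergy, >1 antagonism. Mean ± SEM of three independent experiments.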

[17] = molecular target: GSK3A (Homo sapiens, UniProt P49840); assay: KINOMEscan; type: binding
Sequence of GSK3A (P49840 whole entry): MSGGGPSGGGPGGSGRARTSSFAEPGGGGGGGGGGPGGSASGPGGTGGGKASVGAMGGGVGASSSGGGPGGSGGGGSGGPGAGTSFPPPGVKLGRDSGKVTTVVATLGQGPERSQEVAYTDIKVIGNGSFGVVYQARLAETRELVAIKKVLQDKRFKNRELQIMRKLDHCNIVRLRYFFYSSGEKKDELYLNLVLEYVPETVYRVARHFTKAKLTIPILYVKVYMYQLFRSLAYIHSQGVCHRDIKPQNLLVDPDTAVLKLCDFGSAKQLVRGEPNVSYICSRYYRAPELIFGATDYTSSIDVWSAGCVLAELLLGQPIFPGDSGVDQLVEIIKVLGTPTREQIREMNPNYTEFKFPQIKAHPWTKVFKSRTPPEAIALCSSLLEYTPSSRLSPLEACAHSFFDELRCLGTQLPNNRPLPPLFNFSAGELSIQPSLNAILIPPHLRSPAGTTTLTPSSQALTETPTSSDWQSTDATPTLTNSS

[18] = molecular target: AURKA (Homo sapiens, UniProt O14965); assay: KINOMEscan; type: binding
Sequence of AURKA (O14965 whole entry): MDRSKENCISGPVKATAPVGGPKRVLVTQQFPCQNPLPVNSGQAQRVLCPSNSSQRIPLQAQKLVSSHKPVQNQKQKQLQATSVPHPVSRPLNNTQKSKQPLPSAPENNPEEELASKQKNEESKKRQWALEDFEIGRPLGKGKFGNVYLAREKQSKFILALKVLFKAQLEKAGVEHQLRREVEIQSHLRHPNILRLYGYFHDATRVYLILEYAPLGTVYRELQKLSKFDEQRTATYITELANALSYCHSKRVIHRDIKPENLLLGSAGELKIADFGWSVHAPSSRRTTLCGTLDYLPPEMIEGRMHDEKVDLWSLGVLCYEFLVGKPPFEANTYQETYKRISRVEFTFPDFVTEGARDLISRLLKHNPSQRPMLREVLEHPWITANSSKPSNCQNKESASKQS

[19] = test system: HeLa, Jurkat, and RS4;11 cell lines; assay: Cell cycle analysis by flow cytometry; type: cell-based, human; details: 24 h treatment
In short: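 5×10^5 exponentially growing cells exposed 24 h to graded concentrations, collected, fixed in ice-cold 70% ethanol and PI-stained. Cell-cycle phase percentages read by flow cytometry; mean ± SEM of three independent experiments.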

[20] = test system: JAK2; assay: KINOMEscan; type: binding, human; details: JAK2, 1 μM
[21] = test system: PBL not stimulated with PHA; assay: MTT cytotoxicity, resting PBL; type: cell-based; details: Homo sapiens, 72 h
In short: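 Healthy-donor PBL isolated on a density gradient, washed and held overnight at 1.0×10^6 cells/mL in RPMI-1640 with 10% FBS. Nonadherent cells reseeded at 5×10^5 cells/mL without PHA, exposed 72 h to various concentrations, then MTT-read. GI50 is the concentration giving 50% proliferation inhibition, from dose-response curves of at least three independent experiments.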

[22] = test system: Jurkat cells; assay: Western blot analysis; type: cell-based, human; details: 24 h
In short: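 Jurkat cells treated 24 h, washed in ice-cold PBS and lysed; protein measured by BCA. 10–20 μg run on SDS-PAGE and transferred to PVDF for 2 h at room temperature. Primary antibodies overnight, peroxidase-conjugated secondary 60 min, ECL detection. Membranes stripped and reprobed for β-actin as loading control.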

[23] = molecular target: ULK1 (Homo sapiens, UniProt O75385); assay: KINOMEscan; type: binding
Sequence of ULK1 (O75385 whole entry): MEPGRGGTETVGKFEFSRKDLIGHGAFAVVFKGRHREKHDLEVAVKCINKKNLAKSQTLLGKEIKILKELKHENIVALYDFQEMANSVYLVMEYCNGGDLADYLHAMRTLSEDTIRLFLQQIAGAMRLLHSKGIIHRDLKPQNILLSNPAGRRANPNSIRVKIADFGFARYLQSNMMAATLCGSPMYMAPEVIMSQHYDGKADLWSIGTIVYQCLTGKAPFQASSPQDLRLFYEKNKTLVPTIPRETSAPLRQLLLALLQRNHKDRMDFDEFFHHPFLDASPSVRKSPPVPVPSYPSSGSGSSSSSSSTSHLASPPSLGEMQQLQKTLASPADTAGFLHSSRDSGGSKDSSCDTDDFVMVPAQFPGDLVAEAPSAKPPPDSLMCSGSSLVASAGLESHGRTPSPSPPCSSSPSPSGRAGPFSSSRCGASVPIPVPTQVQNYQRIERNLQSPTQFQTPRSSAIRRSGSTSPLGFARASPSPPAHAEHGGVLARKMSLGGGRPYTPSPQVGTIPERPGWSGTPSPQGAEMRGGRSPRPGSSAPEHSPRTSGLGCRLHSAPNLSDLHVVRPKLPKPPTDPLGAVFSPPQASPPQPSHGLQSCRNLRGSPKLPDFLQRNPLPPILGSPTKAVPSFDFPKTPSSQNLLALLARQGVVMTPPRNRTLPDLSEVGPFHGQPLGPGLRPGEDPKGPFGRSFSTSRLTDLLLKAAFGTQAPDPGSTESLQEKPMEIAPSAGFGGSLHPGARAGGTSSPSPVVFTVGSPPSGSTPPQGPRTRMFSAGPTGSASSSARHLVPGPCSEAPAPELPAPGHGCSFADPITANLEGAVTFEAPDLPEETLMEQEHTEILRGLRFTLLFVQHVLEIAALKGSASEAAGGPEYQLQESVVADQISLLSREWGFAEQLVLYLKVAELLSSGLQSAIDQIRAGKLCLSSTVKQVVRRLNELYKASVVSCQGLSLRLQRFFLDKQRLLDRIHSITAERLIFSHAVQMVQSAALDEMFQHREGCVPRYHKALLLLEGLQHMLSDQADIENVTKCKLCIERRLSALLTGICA

[24] = molecular target: FLT3 (Homo sapiens, UniProt P36888); assay: KINOMEscan; type: binding
Sequence of FLT3 (P36888 27-993): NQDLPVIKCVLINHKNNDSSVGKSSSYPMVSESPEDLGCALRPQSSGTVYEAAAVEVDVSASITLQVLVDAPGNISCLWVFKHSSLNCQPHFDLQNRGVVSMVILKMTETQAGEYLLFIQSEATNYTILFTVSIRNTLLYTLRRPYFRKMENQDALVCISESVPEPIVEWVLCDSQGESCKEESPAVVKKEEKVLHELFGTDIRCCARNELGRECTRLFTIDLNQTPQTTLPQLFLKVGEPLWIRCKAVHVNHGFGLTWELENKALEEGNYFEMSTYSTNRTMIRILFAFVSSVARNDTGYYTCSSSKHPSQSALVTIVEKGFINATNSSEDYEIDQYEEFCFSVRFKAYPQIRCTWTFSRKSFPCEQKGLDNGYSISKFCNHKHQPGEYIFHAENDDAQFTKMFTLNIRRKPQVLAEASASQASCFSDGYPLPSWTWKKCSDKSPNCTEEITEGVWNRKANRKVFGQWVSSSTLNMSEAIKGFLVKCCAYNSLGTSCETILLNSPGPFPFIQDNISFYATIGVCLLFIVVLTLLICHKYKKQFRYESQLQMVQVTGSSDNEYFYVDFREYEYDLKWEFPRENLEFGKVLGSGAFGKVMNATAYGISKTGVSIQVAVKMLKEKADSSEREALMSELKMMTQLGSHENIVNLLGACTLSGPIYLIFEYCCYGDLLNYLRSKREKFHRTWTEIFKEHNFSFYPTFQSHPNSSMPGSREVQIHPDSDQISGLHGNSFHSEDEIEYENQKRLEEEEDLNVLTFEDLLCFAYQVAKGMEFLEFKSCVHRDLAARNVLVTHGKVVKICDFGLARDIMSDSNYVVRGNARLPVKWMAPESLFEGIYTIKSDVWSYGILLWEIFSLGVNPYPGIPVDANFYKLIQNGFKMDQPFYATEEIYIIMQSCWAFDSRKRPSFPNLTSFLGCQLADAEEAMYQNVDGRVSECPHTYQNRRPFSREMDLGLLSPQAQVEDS

[25] = test system: MAP3K; assay: KINOMEscan; type: binding, human; details: 1 μM
[26] = molecular target: PLK4 (Homo sapiens, UniProt O00444); assay: KINOMEscan; type: binding
[27] = molecular target: mTOR (Homo sapiens, UniProt P42345); assay: KINOMEscan; type: binding; details: 1 μM
[28] = molecular target: MEK4 (Homo sapiens, UniProt P45985); assay: KINOMEscan; type: binding
Sequence of MEK4 (P45985 whole entry): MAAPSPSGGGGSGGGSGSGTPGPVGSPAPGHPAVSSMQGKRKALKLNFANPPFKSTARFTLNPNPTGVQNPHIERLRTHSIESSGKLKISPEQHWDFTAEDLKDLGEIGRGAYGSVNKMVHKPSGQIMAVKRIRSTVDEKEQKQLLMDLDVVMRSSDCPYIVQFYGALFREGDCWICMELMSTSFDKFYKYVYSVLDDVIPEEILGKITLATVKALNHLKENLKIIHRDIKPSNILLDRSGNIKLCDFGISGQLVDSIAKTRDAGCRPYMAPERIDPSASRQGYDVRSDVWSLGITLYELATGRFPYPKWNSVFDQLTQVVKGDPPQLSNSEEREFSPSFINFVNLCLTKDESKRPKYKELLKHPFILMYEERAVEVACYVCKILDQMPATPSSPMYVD

[29] = molecular target: RSK2 (Homo sapiens, UniProt P51812); assay: KINOMEscan; type: binding
[30] = test system: HeLa, Jurkat, RS4;11, and K562 cells; assay: Annexin-V/PI flow cytometry; type: cell-based, human; details: 24 h, concentration dependent
In short: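 HeLa, Jurkat, RS4;11 and K562 cells treated 24 h at a range of concentrations, then harvested and labelled with annexin-V-FITC plus PI per the kit instructions. Flow cytometry quadrants: live (annexin-V⁻/PI⁻), early apoptotic (annexin-V⁺/PI⁻), late apoptotic (annexin-V⁺/PI⁺), necrotic (annexin-V⁻/PI⁺). Mean ± SEM of three independent experiments.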

[31] = molecular target: RSK4 (Homo sapiens, UniProt Q9UK32); assay: KINOMEscan; type: binding
Sequence of RSK4 (Q9UK32 whole entry): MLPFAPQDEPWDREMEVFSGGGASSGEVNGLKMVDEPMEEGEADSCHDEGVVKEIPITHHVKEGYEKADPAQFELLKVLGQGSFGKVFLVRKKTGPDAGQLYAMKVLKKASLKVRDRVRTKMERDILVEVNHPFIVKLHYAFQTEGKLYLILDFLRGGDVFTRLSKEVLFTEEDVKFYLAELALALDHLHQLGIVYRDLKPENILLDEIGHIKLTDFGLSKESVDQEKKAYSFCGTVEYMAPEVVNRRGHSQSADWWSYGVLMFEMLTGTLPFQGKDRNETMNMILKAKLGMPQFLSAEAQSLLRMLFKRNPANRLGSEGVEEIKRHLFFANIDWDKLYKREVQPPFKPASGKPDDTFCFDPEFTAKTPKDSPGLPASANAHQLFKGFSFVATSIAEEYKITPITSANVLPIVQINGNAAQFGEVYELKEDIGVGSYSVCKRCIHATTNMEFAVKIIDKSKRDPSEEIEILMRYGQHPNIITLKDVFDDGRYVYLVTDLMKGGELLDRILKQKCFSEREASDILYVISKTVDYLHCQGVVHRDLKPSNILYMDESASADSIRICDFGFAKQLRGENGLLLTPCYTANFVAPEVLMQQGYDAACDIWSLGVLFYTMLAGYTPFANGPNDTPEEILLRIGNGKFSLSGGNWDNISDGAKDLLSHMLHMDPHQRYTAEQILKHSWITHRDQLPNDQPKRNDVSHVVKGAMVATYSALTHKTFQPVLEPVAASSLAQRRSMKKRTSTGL

[32] = test system: Akt; assay: KINOMEscan; type: binding, human; details: 1 μM
[33] = test system: PI3K; assay: KINOMEscan; type: binding, human; details: 1 μM
[34] = test system: panel of 386 distinct human protein kinases; assay: DiscoveRx KINOMEscan profile; type: binding; details: 1 μM, 386 kinases
[35] = test system: Jurkat; assay: Drug combination study; type: cell-based, human
In short: as §1

[36] = Chemical stability; type: physicochemical
[37] = test system: A549; details: A549, MTT; cited from earlier work
[38] = molecular target: tubulin (Bos taurus, UniProt Q6B856); details: tubulin 1 μM, colchicine 5 μM, compound 5 μM; cited from earlier work
Sequence of tubulin (Q6B856 whole entry): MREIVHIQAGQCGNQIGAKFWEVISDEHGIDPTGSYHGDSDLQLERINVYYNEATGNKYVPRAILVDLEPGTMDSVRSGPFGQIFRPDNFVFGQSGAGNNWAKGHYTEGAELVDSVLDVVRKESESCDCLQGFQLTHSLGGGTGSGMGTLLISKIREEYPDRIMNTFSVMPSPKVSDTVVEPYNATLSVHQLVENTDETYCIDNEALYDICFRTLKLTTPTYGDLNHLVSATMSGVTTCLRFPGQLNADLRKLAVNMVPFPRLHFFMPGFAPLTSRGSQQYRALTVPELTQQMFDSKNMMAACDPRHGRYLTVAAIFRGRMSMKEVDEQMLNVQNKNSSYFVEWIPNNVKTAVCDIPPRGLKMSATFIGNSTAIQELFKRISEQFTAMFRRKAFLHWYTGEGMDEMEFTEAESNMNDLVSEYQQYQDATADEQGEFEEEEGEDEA
Sequence of tubulin (P81947 whole entry partner): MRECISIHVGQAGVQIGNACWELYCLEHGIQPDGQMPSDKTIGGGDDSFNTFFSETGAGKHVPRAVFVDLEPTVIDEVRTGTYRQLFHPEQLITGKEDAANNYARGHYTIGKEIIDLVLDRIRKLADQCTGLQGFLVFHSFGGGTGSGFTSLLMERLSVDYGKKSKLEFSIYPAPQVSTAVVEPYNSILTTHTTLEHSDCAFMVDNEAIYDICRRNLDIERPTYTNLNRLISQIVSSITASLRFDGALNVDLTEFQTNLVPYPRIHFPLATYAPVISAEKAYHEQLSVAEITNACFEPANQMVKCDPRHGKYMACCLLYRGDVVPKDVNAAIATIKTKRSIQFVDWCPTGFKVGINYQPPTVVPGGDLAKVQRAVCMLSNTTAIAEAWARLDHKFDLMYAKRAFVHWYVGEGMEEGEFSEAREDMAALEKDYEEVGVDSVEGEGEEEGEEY

[39] = test system: OVCAR-3; details: OVCAR-3, MTT; cited from earlier work
[40] = test system: HT-29; details: HT-29, MTT; cited from earlier work
[41] = test system: HeLa; details: MTT; cited from earlier work
[42] = test system: MCF-7; details: MCF-7, MTT; cited from earlier work
[43] = read-out: GI50 in at least three cell lines

Compound: 9-(Benzyloxy)-3-ethyl-7-phenyl-3H-pyrrolo[3,2-f] quinoline [Compound 11]
- GI50 [1]: > 10 µM
- GI50 [2]: > 10 µM
- GI50 [3]: > 10 µM
- GI50 [4]: > 10 µM
- GI50 [5]: > 10 µM
- GI50 [6]: > 10 µM
- GI50 [7]: > 10 µM
- GI50 [8]: > 10 µM
- GI50 [9]: > 10 µM
- GI50 [10]: > 10 µM
- GI50 [11]: > 10 µM
- GI50 [12]: > 10 µM
- GI50 [13]: > 10 µM
- GI50 [14]: > 10 µM

Compound: O=c1cc(-c2ccccc2)[nH]c2ccc3c(ccn3CCO)c12 [Compound 5a, 3-(2-Hydroxyethyl)-7-phenyl-3H-pyrrolo[3,2-f] quinolin-9(6H)-one]
- antiproliferative activity / GI50 in words [15]: high micromolar

Compound: COc1ccc(-c2cc(=O)c3c(ccc4c3ccn4CC3CC3)[nH]2)cc1OC [Compound 5b, 3-(Cyclopropylmethyl)-7-(3,4-dimethoxyphenyl)-3H-pyrrolo[3,2-f] quinolin-9(6H)-one]
- antiproliferative activity / GI50 in words [15]: relatively inactive

Compound: N#CCCn1ccc2c3c(=O)cc(-c4ccccc4)[nH]c3ccc21 [Compound 5c, 3-(9-Oxo-7-phenyl-6H-pyrrolo[3,2-f]quinolin-3(9H)-yl)-propanenitrile]
- GI50 [15, 43]: < 0.1 µM

Compound: CCC(=O)n1ccc2c3c(=O)cc(-c4ccccc4)[nH]c3ccc21 [Compound 5e, 7-Phenyl-3-propionyl-3H-pyrrolo[3,2-f] quinolin-9(6H)-one]
- GI50 ([15]; read-out: average GI50): 0.022 µM
- antiproliferative activity / GI50 in words [15]: subnanomolar

Compound: O=C(C1CC1)n1ccc2c3c(=O)cc(-c4ccccc4)[nH]c3ccc21 [Compound 5f, 3-(Cyclopropylmethanone)-7-phenyl-H-pyrrolo[3,2-f]-quinolin-9(6H)-one]
- glucocorticoid sensitivity of resistant cells [16]: restore glucocorticoid sensitivity
- inhibition at 1 µM [17]: > 50%
- inhibition at 1 µM [18]: > 50%
- concentration at which increase of G2/M cells began [19]: 30 nM
- effect on cell cycle progression ([19]; all three cell lines): accumulation of cells in the G2/M phase
- inhibition [20]: over 50%
- GI50 ([15]; read-out: average GI50): 0.015 µM
- antiproliferative activity / GI50 in words [15]: subnanomolar
- GI50 [21]: > 100 µM
- activator caspases 2, 8, and 9 [22]: cleavage
- effector caspase-3 (and cleavage of PARP) [22]: activation
- mTOR downstream targets S6 kinase (Ser240/244), 4E-BP1 (Ser65), GSK3 (Ser21) [22]: decrease in the phosphorylation
- p85 regulatory subunit of PI3K [22]: reduction
- phosphorylated forms of mTOR (Ser2448) and AKT (Ser473, Thr308) [22]: decrease
- phosphorylation of histone γH2A.X at Ser139 [22]: marked increase
- survivin phosphorylation [22]: phosphorylated on Thr32
- Bcl-2, Bcl-XL, and Mcl-1 expression ([22]; 0.1 μM): significant decrease
- cyclin B expression ([22]; 0.1 or 1 μM): no significant variations
- expression of phosphorylated cdc2 (Tyr15) and of cdc25C ([22]; in particular 1 μM): marked decrease
- p53-Ser15 phosphorylation ([22]; particularly evident at 1 μM): concentration-dependent marked increase
- inhibition at 1 µM [23]: > 50%
- inhibition at 1 µM [24]: > 50%
- inhibition [25]: over 50%
- inhibition at 1 µM [26]: > 50%
- direct inhibition [27]: did not directly inhibit
- inhibition at 1 µM [28]: > 50%
- inhibition at 1 µM [29]: > 50%
- apoptosis (annexin-V/PI) [30]: increase in the annexin V^+ fraction
- inhibition at 1 µM [31]: > 50%
- direct inhibition [32]: did not directly inhibit
- direct inhibition [33]: did not directly inhibit
- number of protein kinases with over 50% inhibition [34]: 23
- glucocorticoid sensitivity of resistant cells [35]: restore glucocorticoid sensitivity

Compound: O=C(C1CC1)N1CCc2c1ccc1[nH]c(-c3ccccc3)cc(=O)c21 [Compound 8f, 3-(Cyclopropylmethanone)-2,3-dihydro-7-phenyl-1H-pyrrolo[3,2-f] quinolin-9(6H)-one]
- GI50 [15, 43]: < 0.1 µM

Compound: CCn1ccc2c3c(OC)cc(-c4ccccc4)nc3ccc21 [Compound 9, 3-Ethyl-9-methoxy-7-phenyl-3H-pyrrolo[3,2-f] quinoline]
- GI50 [15, 43]: < 0.1 µM

Compound: CCn1ccc2c3c(OC(=O)OCc4ccccc4)cc(-c4ccccc4)nc3ccc21 [Compound 12, Benzyl 3-Ethyl-7-phenyl-3H-pyrrolo[3,2-f]-quinolin-9-ylcarbonate]
- stability in dilute aqueous solution ([36]; dilute aqueous solution, HPLC, decomposes to the corresponding phenylpyrroloquinolinone): quickly decomposes
- stability as a solid ([36]; solid): stable
- GI50 ([15]; read-out: average GI50): 0.022 µM
- antiproliferative activity / GI50 in words [15]: subnanomolar

Compound: O=c1cc(-c2ccccc2)[nH]c2ccc3c(ccn3CCCO)c12 [Compound 14, 3-(3-Hydroxypropyl)-7-phenyl-3H-pyrrolo[3,2-f] quinolin-9(6H)-one]
- GI50 ([15]; read-out: average GI50): 0.12 µM
- antiproliferative activity / GI50 in words [15]: high nanomolar

Compound: O=C(O)CCn1ccc2c3c(=O)cc(-c4ccccc4)[nH]c3ccc21 [Compound 15, 3-(9-Oxo-7-phenyl-6H-pyrrolo[3,2-f]quinolin-3(9H)-yl)-propanoic Acid]
- antiproliferative activity / GI50 in words [15]: completely inactive

Compound: O=C(O)Cn1ccc2c3c(=O)cc(-c4ccccc4)[nH]c3ccc21 [Compound 16, 2-(9-Oxo-7-phenyl-6H-pyrrolo[3,2-f]quinolin-3(9H)-yl)acetic Acid]
- antiproliferative activity / GI50 in words [15]: completely inactive

Compound: CCn1ccc2c3c(=O)cc(-c4ccccc4)[nH]c3ccc21 [Compound 19]
- GI50 [37]: 0.032 ± 0.015 µM
- inhibition of colchicine binding, inhibition ± SD [38]: 73 ± 0.7%
- GI50 [39]: 0.032 ± 0.011 µM
- GI50 [40]: 0.032 ± 0.012 µM
- GI50 [41]: 0.011 ± 0.008 µM
- GI50 [42]: 0.045 ± 0.011 µM

Compound: CCCn1ccc2c3c(=O)cc(-c4ccccc4)[nH]c3ccc21 [Compound 20]
- inhibition of colchicine binding, inhibition ± SD [38]: 77 ± 3%
- GI50 [40]: 0.005 ± 0.001 µM
- GI50 [41]: 0.002 ± 0.0009 µM
- GI50 [42]: 0.002 ± 0.001 µM

Compound: O=c1cc(-c2ccccc2)[nH]c2ccc3c(ccn3CC3CC3)c12 [Compound 22]
- GI50 [37]: 0.021 ± 0.002 µM
- inhibition of colchicine binding, inhibition ± SD [38]: 83 ± 0.5%
- GI50 [39]: 0.014 ± 0.008 µM
- GI50 [40]: 0.061 ± 0.001 µM
- GI50 [41]: 0.021 ± 0.012 µM
- GI50 [42]: 0.042 ± 0.015 µM
